Assay outcomes from PubChem BioAssay.
PfM18AAP inh – blocks P. falciparum M18 aspartyl aminopeptidase; recombinant PfM18AAP, H-Glu-NHMec fluorogenic cleavage; inhibition, % at 7.35 µM; hit rate 1.2% among 290,000; AID 1822;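 active means inhibition above the campaign mean inhibition over all tested compounds plus 3 SD, cut at about 28% in these data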;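 further: 0% = plate median of test compound wells and 100% = 2 mM ZnCl2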
IMP-1 inh-1 – blocks Pseudomonas aeruginosa IMP-1 metallo-beta-lactamase. purified IMP-1, nitrocefin hydrolysis, epi-absorbance fluorescence. inhibition, % at 5.6 µM. hit rate 0.45% among 290,000;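 active means inhibition above the mean plus 3 SD of all compounds in the same screening run, cut at about 4.5% in these data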;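 further: 0% = IMP-1 with DMSO and 100% = DMSO wells lacking enzyme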
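System: purified IMP-1 / Input: IMP-1 dispensed at 0.2 nM / Medium: 50 mM HEPES pH 7.1, 50 µM ZnSO4, 0.05% Brij 35 / Timing: 15 min enzyme–compound preincubation, then 25 min nitrocefin reaction, 25 °C / Technique: plate fluorescence quenching by hydrolysis product, ex 480/em 530 nm / Repeats: singlicate testing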
HGIII-sPLA2 inh – Blocks human group III sPLA2 activity; hit rate 0.56% among 370,000; AID 743126; QFRET BODIPY PC-A2 liposome hydrolysis, fluorescence; Q9NZ20; inhibition, % at 12.2 µM;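 active means inhibition above mean plus 3 SD of compounds lying within the high and low control bounds, cut at about 19% in these data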;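 further: 0% = median of test compound wells and 100% = no enzyme DMSO wells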
Target sequence (Q9NZ20 whole entry, looked up): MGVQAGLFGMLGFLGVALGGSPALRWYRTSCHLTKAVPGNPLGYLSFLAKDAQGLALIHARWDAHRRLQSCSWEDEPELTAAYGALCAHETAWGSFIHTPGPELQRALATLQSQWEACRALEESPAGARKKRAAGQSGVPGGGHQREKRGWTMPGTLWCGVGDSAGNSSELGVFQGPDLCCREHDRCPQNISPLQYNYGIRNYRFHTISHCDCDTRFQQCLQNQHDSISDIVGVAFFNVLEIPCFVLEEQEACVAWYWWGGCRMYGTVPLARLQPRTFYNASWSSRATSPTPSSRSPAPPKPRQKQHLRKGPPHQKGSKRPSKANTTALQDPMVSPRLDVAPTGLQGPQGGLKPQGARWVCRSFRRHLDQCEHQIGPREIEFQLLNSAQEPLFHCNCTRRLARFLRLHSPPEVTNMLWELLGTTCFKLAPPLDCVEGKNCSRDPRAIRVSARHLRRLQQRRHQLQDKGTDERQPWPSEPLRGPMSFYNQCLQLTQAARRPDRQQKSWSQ
VIM-2 inhibitor – inhibitors of Pseudomonas aeruginosa VIM-2 metallo-beta-lactamase; purified VIM-2, nitrocefin hydrolysis, epi-absorbance fluorescence; inhibition, % at 5.6 µM; hit rate 0.89% among 290,000; AID 1527;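 active means inhibition above the mean of all tested compounds plus 3 SD, cutoff set per screening run, cut at about 7.5% in these data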;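 further: red hydrolysis product quenches plate fluorescence so inhibitors raise well fluorescence; 0% = enzyme with DMSO and 100% = DMSO without enzyme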
IMP-1 inh-2 – IMP-1 inhibition, counter-screen for VIM-2 inhibitors | shares compounds with VIM-2 inhibitor | purified IMP-1, nitrocefin hydrolysis, epi-absorbance fluorescence | inhibition, % at 5.6 µM | 1,300 tested, under 10 active; call rule not given here;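 further: 0% = enzyme with vehicle and 100% = vehicle without enzyme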
VIM-2 FRET ctr – counter-screen for VIM-2 inhibitors: epi-absorbance artifacts via FRET. shares compounds with VIM-2 inhibitor. purified VIM-2, CCF2 FRET substrate hydrolysis. inhibition, % at 5.6 µM. hit rate 23% among 1,300;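 active means inhibition above the mean of all tested compounds plus 3 SD, cut at about 19% in these data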;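 further: 0% = VIM-2 plus DMSO and 100% = no enzyme wells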
TEM-1 counter – TEM-1 inhibition, counter-screen for VIM-2 inhibitors. shares compounds with VIM-2 inhibitor. hit rate 3% among 1,300. inhibition, % at 5.6 µM. Purified TEM-1, nitrocefin hydrolysis, epi-absorbance fluorescence;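 active means inhibition above that campaign's mean inhibition plus 3 SD, cut at about 0.46% in these data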;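 further: 0% = TEM-1 with DMSO and 100% = TEM-1 with 100 µM potassium clavulanate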
VIM-2 confirm 2 – confirmation of P. aeruginosa VIM-2 metallo-beta-lactamase inhibitors. inhibition, % at 5.6 µM. hit rate 96% among 1,300. purified VIM-2, nitrocefin hydrolysis, epi-absorbance. AID 2187. shares compounds with VIM-2 inhibitor;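 active means inhibition of the VIM-2 beta-lactamase enzyme above about 11% from the earlier first-round screen, limit read from the data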;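 further: 0% = VIM-2 with DMSO and 100% = buffer wells without enzyme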
* marks the source's active call; other numbers are inactive results. Rows were chosen to be rich in hits. Some 2.4% of all compounds tested hit in one or more screens of this group.

Screening Cc1cc(OCC(=O)NCc2ccncc2)c2c3c(c(=O)oc2c1)CCC3 returned PfM18AAP inh 0, IMP-1 inh-1 -2, HGIII-sPLA2 inh 1, VIM-2 inhibitor 72*, IMP-1 inh-2 -3, VIM-2 FRET ctr 2, TEM-1 counter -11 and VIM-2 confirm 2 78*.
Screening C[n+]1c(-c2ccccc2)c2cc(N)ccc2c2ccc(N)cc21 returned PfM18AAP inh 34*, IMP-1 inh-1 0, HGIII-sPLA2 inh -38 and VIM-2 inhibitor 0.
CN1C(=O)CN=C(c2ccccc2Cl)c2cc(Br)ccc21 was read as PfM18AAP inh -1, IMP-1 inh-1 11*, HGIII-sPLA2 inh 10 and VIM-2 inhibitor -2.
Screening CC(C)(C)n1cc(C(=O)c2ccccc2OCCCF)cn1 returned PfM18AAP inh -6, IMP-1 inh-1 -1, HGIII-sPLA2 inh 2 and VIM-2 inhibitor 11*.
Screening N[C@@H](Cc1ccccc1)C(=O)N1C[C@H]2C[C@@H](C1)c1cccc(=O)n1C2 returned PfM18AAP inh -12, IMP-1 inh-1 -2, HGIII-sPLA2 inh 5 and VIM-2 inhibitor 2.
`O=C(NCCN1CCC2(CC1)C(=O)NCN2c1ccccc1)c1cccnc1Cl` gave HGIII-sPLA2 inh 5.
Screening CN1CCN(c2ccc(N)cc2)CC1 returned PfM18AAP inh -5, IMP-1 inh-1 -9, HGIII-sPLA2 inh 8, VIM-2 inhibitor 37*, IMP-1 inh-2 -8, VIM-2 FRET ctr -1, TEM-1 counter -6 and VIM-2 confirm 2 59*.
`CC(=NCCCn1ccnc1)c1c(O)n(C)c(=O)n(C)c1=O` gave PfM18AAP inh 11, IMP-1 inh-1 -2, HGIII-sPLA2 inh -1 and VIM-2 inhibitor 66*.
`C=CCn1c(O)c(C=NCCCn2ccnc2)c(=O)[nH]c1=O` gave PfM18AAP inh -9, IMP-1 inh-1 0, HGIII-sPLA2 inh -1, VIM-2 inhibitor 23*, IMP-1 inh-2 -4, VIM-2 FRET ctr 0, TEM-1 counter -5 and VIM-2 confirm 2 37*.
`O=[N+]([O-])c1ccc(N2CCCC2)cc1N/N=C1\CN2CCC1CC2` gave PfM18AAP inh 9, IMP-1 inh-1 -4, HGIII-sPLA2 inh 12, VIM-2 inhibitor 13*, IMP-1 inh-2 -3, VIM-2 FRET ctr 32*, TEM-1 counter -9 and VIM-2 confirm 2 25*.
`COC(=O)Cn1cc(/C=C2\C(=O)NC(=O)N(c3ccccc3)C2=O)c2ccccc21` gave PfM18AAP inh 18, IMP-1 inh-1 0, HGIII-sPLA2 inh -4 and VIM-2 inhibitor 1.
Screening C=CCn1c(O)c(/C=C2/C=c3ccccc3=N2)c(=O)[nH]c1=S returned PfM18AAP inh -13, IMP-1 inh-1 11*, HGIII-sPLA2 inh 3 and VIM-2 inhibitor 1.
CC(C)(C)n1nnnc1C1CN=C(c2ccccc2)c2cc(Cl)ccc2N1 (stereo unspecified) was read as HGIII-sPLA2 inh -7.
`CCN(CC)P(=O)(NC(=O)C(Cl)(Cl)Cl)N(CC)CC.[Cl-].[Cl-].[Cl-].[Nd+3]` gave PfM18AAP inh 5, IMP-1 inh-1 22*, HGIII-sPLA2 inh 5 and VIM-2 inhibitor -1.
Screening NCCc1c[nH]c2ccc(F)cc12 returned PfM18AAP inh -4, IMP-1 inh-1 -2 and VIM-2 inhibitor 0.
For O=C(CCC(=O)N1CCOc2ccc(Cl)cc21)N1CCC2(CC1)OCCO2 the results were PfM18AAP inh 0, IMP-1 inh-1 -1, HGIII-sPLA2 inh 5 and VIM-2 inhibitor 0.
For COc1c(O)cc2c(c1OC)-c1ccc(SC)c(=O)cc1C(NC(C)=O)CC2 (stereo unspecified) the results were HGIII-sPLA2 inh -6.
For C=CCn1c(O)c(/C(C)=N/NC(=S)Nc2ccccc2)c(=O)[nH]c1=O the results were PfM18AAP inh -11, IMP-1 inh-1 0, HGIII-sPLA2 inh -3 and VIM-2 inhibitor 4.
Screening Nc1c(C(=O)NCCN2CCOCC2)c2nc3ccccc3nc2n1Cc1ccco1 returned PfM18AAP inh 5, IMP-1 inh-1 -2, HGIII-sPLA2 inh -13, VIM-2 inhibitor 15*, IMP-1 inh-2 -3, VIM-2 FRET ctr -19, TEM-1 counter -5 and VIM-2 confirm 2 29*.
CCN1CCN(c2ccc(N)cc2)CC1 was read as PfM18AAP inh 5, IMP-1 inh-1 -8, HGIII-sPLA2 inh 4, VIM-2 inhibitor 38*, IMP-1 inh-2 -9, VIM-2 FRET ctr -3, TEM-1 counter -6 and VIM-2 confirm 2 27*.
CCOC(=O)C1=CC(=C2C(=O)N(CC)C(=S)N(CC)C2=O)c2ccccc2O1 was read as PfM18AAP inh 0, IMP-1 inh-1 6.2*, HGIII-sPLA2 inh -5 and VIM-2 inhibitor -2.
Cc1cc(OCC(=O)NC(Cc2ccc(Cl)cc2)C(=O)O)c2c3c(c(=O)oc2c1)CCCC3 (stereo unspecified) was read as PfM18AAP inh -15, IMP-1 inh-1 -1, HGIII-sPLA2 inh -18, VIM-2 inhibitor 33*, IMP-1 inh-2 -1, VIM-2 FRET ctr 47*, TEM-1 counter 0.6* and VIM-2 confirm 2 37*.
For CN1CCN(c2ccc3nccnc3c2)CC1 the results were PfM18AAP inh 4, IMP-1 inh-1 -4, HGIII-sPLA2 inh -1 and VIM-2 inhibitor -6.
`c1ccc2oc(-c3ccc4c(c3)CNCc3cnnn3-4)cc2c1` gave HGIII-sPLA2 inh 3.
For O=c1[nH]c(=S)[nH]c(O)c1N=Nc1ccc(S(=O)(=O)N2CCOCC2)cc1 the results were PfM18AAP inh 12, IMP-1 inh-1 -2, HGIII-sPLA2 inh 0 and VIM-2 inhibitor -2.
Screening O=[N+]([O-])c1ccc(N2CCNCC2)cc1NC1CC1 returned PfM18AAP inh -7, IMP-1 inh-1 0 and VIM-2 inhibitor 1.
`Cn1nc(-c2ccc(OCC(=O)N3CCN(Cc4ccccc4)CC3)cc2)c2ccccc2c1=O` gave PfM18AAP inh 1, IMP-1 inh-1 -1, HGIII-sPLA2 inh -8, VIM-2 inhibitor 13*, IMP-1 inh-2 -3, VIM-2 FRET ctr 5, TEM-1 counter -5 and VIM-2 confirm 2 28*.
CN(C(=O)Oc1cccc2ccccc12)C1C=CCC1 (stereo unspecified) was read as HGIII-sPLA2 inh 1.
O=c1[nH]c(O)c(Cc2ccc3c(c2)OCO3)c(=O)[nH]1 was read as PfM18AAP inh -6, IMP-1 inh-1 -1, HGIII-sPLA2 inh 13 and VIM-2 inhibitor -3.
For Cn1cccc1CN1CCN(C(=O)COc2ccccc2)CC1 the results were PfM18AAP inh 28, IMP-1 inh-1 -4, HGIII-sPLA2 inh 3 and VIM-2 inhibitor 1.
Screening O=C1c2ccccc2-n2nncc2C2c3cc(Br)ccc3CCN12 (stereo unspecified) returned HGIII-sPLA2 inh 0.
